Measurements taken from article PMC3346673 (Toxicological and environmental chemistry, 2012).

How the values were obtained:
rats = test: 28 day repeated oral dose toxicity study with clinical chemistry and hematology; format: in vivo, rat (Wistar); conditions: for Ca^2+ / Cl^− / HCT / HGB / K^+ / Mg^2+ / Na^+ / Phosphorus / RBC: mean
Summary of the method: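 Male and female Wistar rats, 10 of each sex per group, gavaged daily for 28 days with the test compound suspended in corn oil at 0, 0.1, 0.5 or 1.0 g kg−1 body weight day−1.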

[1] = Biodistribution of NBMI in plasma and tissues after oral gavage; format: in vivo, rat (Sprague Dawley); conditions: for concentration at 1 h / concentration at 2 h / concentration at 8 h / concentration at 24 h: male, Sprague Dawley, rat, 100 mg kg^−1
Summary of the method: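 Twelve-hour-fasted male Sprague-Dawley rats were gavaged with 100 mg kg−1 test compound in corn oil, three per time point. Jugular-cannula blood was taken at 1, 2, 8 and 24 h into heparin and spun at 4°C; tissues were excised and weighed. Samples were DTT-reduced, then analysed by LC-MS:MS: Synergi Polar RP column, ammonium formate pH 3.5/acetonitrile gradient, ESI MRM.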

[2] = 0.1, 0.5 and 1.0 g kg^−1 day^−1 gavage, 28 days
[3] = females, 100 mg kg^−1, end of 28 day daily dosing
[4] = females, 500 mg kg^−1, end of 28 day daily dosing
[5] = females, 1000 mg kg^−1, end of 28 day daily dosing
[6] = males, 100 mg kg^−1, end of 28 day daily dosing
[7] = males, 500 mg kg^−1, end of 28 day daily dosing
[8] = males, 1000 mg kg^−1, end of 28 day daily dosing

O=C(NCCS)c1cccc(C(=O)NCCS)c1 [NBMI, N,N′-bis(2-mercaptoethyl)isophthalamide]
deaths and clinical signs (rats; [2]): No deaths or abnormal weight loss, ataxia, loss of appetite
microscopic and histological analysis of organs (rats; [2]): None of their organs displayed changes indicating toxic effects
spleen finding (rats; [2]): mild to moderate B-cell proliferation
Ca^2+ (rats; [3]): 10.78 mg/dL
Cl^− (rats; [3]): 103 meq L^−1
HCT (rats; [3]): 43.7%
HGB (rats; [3]): 15.2 gm DL^−1
K^+ (rats; [3]): 4.81 meq L^−1
Mg^2+ (rats; [3]): 2.64 meq L^−1
Na^+ (rats; [3]): 142 meq L^−1
Phosphorus (rats; [3]): 7.82 mg/dL
RBC (rats; [3]): 8.0 mill UL^−1
Ca^2+ (rats; [4]): 10.89 mg/dL
Cl^− (rats; [4]): 105 meq L^−1
HCT (rats; [4]): 42%
HGB (rats; [4]): 15 gm DL^−1
K^+ (rats; [4]): 5.08 meq L^−1
Mg^2+ (rats; [4]): 2.72 meq L^−1
Na^+ (rats; [4]): 143 meq L^−1
Phosphorus (rats; [4]): 8.15 mg/dL
RBC (rats; [4]): 8.0 mill UL^−1
Ca^2+ (rats; [5]): 10.84 mg/dL
Cl^− (rats; [5]): 105 meq L^−1
HCT (rats; [5]): 40%
HGB (rats; [5]): 14 gm DL^−1
K^+ (rats; [5]): 4.89 meq L^−1
Mg^2+ (rats; [5]): 2.82 meq L^−1
Na^+ (rats; [5]): 144 meq L^−1
Phosphorus (rats; [5]): 8.49 mg/dL
RBC (rats; [5]): 7.6 mill UL^−1
Ca^2+ (rats; [6]): 10.64 mg/dL
Cl^− (rats; [6]): 105 meq L^−1
HCT (rats; [6]): 46.2%
HGB (rats; [6]): 15.6 gm DL^−1
K^+ (rats; [6]): 4.83 meq L^−1
Mg^2+ (rats; [6]): 2.58 meq L^−1
Na^+ (rats; [6]): 143 meq L^−1
Phosphorus (rats; [6]): 8.23 mg/dL
RBC (rats; [6]): 8.7 mill UL^−1
Ca^2+ (rats; [7]): 10.6 mg/dL
Cl^− (rats; [7]): 104 meq L^−1
HCT (rats; [7]): 45.1%
HGB (rats; [7]): 15.2 gm DL^−1
K^+ (rats; [7]): 5.03 meq L^−1
Mg^2+ (rats; [7]): 2.62 meq L^−1
Na^+ (rats; [7]): 144 meq L^−1
Phosphorus (rats; [7]): 8.42 mg/dL
RBC (rats; [7]): 8.3 mill UL^−1
Ca^2+ (rats; [8]): 10.53 mg/dL
Cl^− (rats; [8]): 106 meq L^−1
HCT (rats; [8]): 45.5%
HGB (rats; [8]): 15.5 gm DL^−1
K^+ (rats; [8]): 5.15 meq L^−1
Mg^2+ (rats; [8]): 2.56 meq L^−1
Na^+ (rats; [8]): 143 meq L^−1
Phosphorus (rats; [8]): 8.84 mg/dL
RBC (rats; [8]): 8.5 mill UL^−1
concentration at 1 h ([1]; bone marrow, po): 12.5 ± 7.4 ng/g
concentration at 2 h ([1]; bone marrow, po): 65.7 ± 51.6 ng/g
concentration at 8 h ([1]; bone marrow, po): 6.88 ± 0.62 ng/g
concentration at 24 h ([1]; bone marrow, po): 3.76 ± 0.77 ng/g
concentration at 1 h ([1]; brain, po): 6.1 ± 2.6 ng/g
concentration at 2 h ([1]; brain, po): 51.8 ± 43.9 ng/g
concentration at 8 h ([1]; brain, po): 2.57 ± 0.34 ng/g
concentration at 24 h ([1]; brain, po): 2.09 ± 0.41 ng/g
concentration at 1 h ([1]; kidney, po): 61.3 ± 42.7 ng/g
concentration at 2 h ([1]; kidney, po): 145 ± 89.9 ng/g
concentration at 8 h ([1]; kidney, po): 45.1 ± 3.4 ng/g
concentration at 24 h ([1]; kidney, po): 36.9 ± 3.7 ng/g
concentration at 1 h ([1]; liver, po): 165 ± 144 ng/g
concentration at 2 h ([1]; liver, po): 272 ± 274 ng/g
concentration at 8 h ([1]; liver, po): 23.3 ± 2.2 ng/g
concentration at 24 h ([1]; liver, po): 14.2 ± 2.3 ng/g
concentration at 1 h ([1]; plasma, po): 588 ± 90 ng/mL
concentration at 2 h ([1]; plasma, po): 883 ± 216 ng/mL
concentration at 8 h ([1]; plasma, po): 391 ± 14 ng/mL
concentration at 24 h ([1]; plasma, po): 118 ± 29 ng/mL
concentration at 1 h ([1]; small intestine, po): 7430 ± 3200 ng/g
concentration at 2 h ([1]; small intestine, po): 8530 ± 5320 ng/g
concentration at 8 h ([1]; small intestine, po): 1560 ± 826 ng/g
concentration at 24 h ([1]; small intestine, po): 1040 ± 396 ng/g
concentration at 1 h ([1]; spleen, po): 12.1 ± 5.2 ng/g
concentration at 2 h ([1]; spleen, po): 153 ± 129 ng/g
concentration at 8 h ([1]; spleen, po): 16.8 ± 1.5 ng/g
concentration at 24 h ([1]; spleen, po): 12.7 ± 2.7 ng/g
concentration at 1 h ([1]; subcutaneous fat, oral): 420 ± 419 ng/g
concentration at 2 h ([1]; subcutaneous fat, oral): 683 ± 531 ng/g
concentration at 8 h ([1]; subcutaneous fat, oral): 17.3 ± 7.4 ng/g
concentration at 24 h ([1]; subcutaneous fat, oral): 7 ± 0.7 ng/g
clearance from the body from peak values within 24 hours of ingestion ([1]; oral gavage): about 90%
time of highest concentration in plasma and all tissues ([1]; post ingestion, oral gavage): 2 h
